Experimental data reported in ChEMBL document CHEMBL1125418, “Antimycobacterial activity of a series of pyrazinoic acid esters” (1992).
Values after ≈ are worked out from the molar mass of the structure shown.

Assays:
[1] = tested on: Mycobacterium tuberculosis; assay: In vitro activity against Mycobacterium. tuberculosis (strain type-ATCC 35828)at pH 6.6; format: functional
Summary of the method: (§1)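 Twofold serial dilutions (200–3.12 µg/mL) in 7H10 agar with 10% OADC enrichment at pH 6.6, in compartmented plates. Plates were stored at 4 °C and used within 24–48 h. A no-drug compartment served as control for each isolate. Plates were incubated for 4 weeks at 37 °C. MIC was the lowest concentration giving 99% (2 log) growth inhibition.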

[2] = tested on: Mycobacterium kansasii; assay: In vitro activity against Mycobacterium. kansasii (strain type-SWK).at pH 5.8; format: functional
Summary of the method: (§2)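 Pyrazinamide-resistant isolate SWK tested on Middlebrook 7H10 agar plus 10% OADC adjusted to pH 5.8. Compartmented plates hold 2-fold dilutions from 200 to 3.12 µg/mL, prepared 24–48 h before use and kept at 4 °C, with a drug-free compartment. Incubation was 37 °C for 4 weeks. MIC is the lowest level causing 99% (2 log) growth inhibition.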

[3] = tested on: Mycobacterium kansasii; assay: In vitro activity against Mycobacterium. kansasii (strain type-SWK).at pH 6.6; format: functional
Summary of the method: (§3)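 MIC for pyrazinamide-resistant isolate SWK by agar dilution in Middlebrook 7H10 with 10% OADC at pH 6.6. Serial 2-fold dilutions run 200–3.12 µg/mL in compartmented plates prepared 24–48 h in advance and stored at 4 °C. A drug-free control is included. Plates were held at 37 °C for 4 weeks. The endpoint is 99% (2 log) inhibition of growth.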

[4] = tested on: Mycobacterium tuberculosis; assay: In vitro activity against Mycobacterium. tuberculosis (strain type-H37Rv) at pH 5.8; format: functional; conditions: Mycobacterium tuberculosis; read-out: MIC
[5] = tested on: Mycobacterium tuberculosis; assay: In vitro activity against Mycobacterium. tuberculosis (strain type-H37Rv) at pH 6.6; format: functional; conditions: Mycobacterium tuberculosis; read-out: MIC
[6] = tested on: Mycobacterium tuberculosis; assay: In vitro activity against Mycobacterium. tuberculosis (strain type-ATCC 35828)at pH 5.8; format: functional
Summary of the method: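 Middlebrook 7H10 agar plus 10% OADC at pH 5.8 in compartmented plates, with serial twofold dilutions from 200 to 3.12 µg/mL. Plates were prepared 24–48 h before use and stored at 4 °C. A drug-free compartment was included per isolate. Incubation was 37 °C for 4 weeks. MIC was the lowest level producing 99% (2 log) inhibition of growth.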

[7] = tested on: Mycobacterium tuberculosis; assay: In vitro activity against Mycobacterium strain ATCC 35828 (Mycobacterium tuberculosis); format: functional
Summary of the method: (§4)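 Agar dilution in compartmented plates of Middlebrook 7H10 agar with 10% OADC, adjusted to pH 5.8 or pH 6.6. Twofold compound dilutions spanned 200–3.12 µg/mL. Plates were made 24–48 h ahead and held at 4 °C. MIC (µg/mL) was the lowest concentration giving 99% (2 log) growth inhibition.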

[8] = tested on: Mycobacterium tuberculosis; assay: In vitro activity against Mycobacterium strain BAK (Mycobacterium tuberculosis); format: functional; conditions: Mycobacterium tuberculosis; read-out: MIC
[9] = tested on: Mycobacterium tuberculosis; assay: In vitro activity against Mycobacterium strain BUR (Mycobacterium tuberculosis); format: functional; summary of the method: as §4
[10] = tested on: Mycobacterium tuberculosis; assay: In vitro activity against Mycobacterium. tuberculosis (strain type-BUR)at pH 5.8; format: functional
[11] = tested on: Mycobacterium tuberculosis; assay: In vitro activity against Mycobacterium strain CES (Mycobacterium tuberculosis); format: functional; summary of the method: as §4
[12] = tested on: Mycobacterium tuberculosis; assay: In vitro activity against Mycobacterium strain DOL (Mycobacterium tuberculosis); format: functional; conditions: Mycobacterium tuberculosis; read-out: MIC
[13] = tested on: Mycobacterium tuberculosis; assay: In vitro activity against Mycobacterium strain DOU (Mycobacterium tuberculosis); format: functional; summary of the method: as §4
[14] = tested on: Mycobacterium kansasii; assay: In vitro activity against Mycobacterium. kansasii (strain type-SWK)at pH 6.6; format: functional; summary of the method: as §3
[15] = tested on: Mycobacterium kansasii; assay: In vitro activity against Mycobacterium. kansasii (strain type-SWK)at pH 5.8; format: functional; summary of the method: as §2
[16] = tested on: Mycobacterium kansasii; assay: In vitro activity against Mycobacterium strain SWK (Mycobacterium kansasii); format: functional
Summary of the method: (§5)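 Agar dilution MIC against pyrazinamide-resistant clinical isolates on Middlebrook 7H10 agar with 10% OADC at pH 5.8 or pH 6.6. Serial 2-fold dilutions span 200–3.12 µg/mL in compartmented plates made 24–48 h ahead and stored at 4 °C. Each isolate has a drug-free control. Plates were incubated at 37 °C for 4 weeks. MIC is the lowest concentration giving 99% (2 log) growth inhibition.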

[17] = tested on: Mycobacterium tuberculosis; assay: In vitro activity against Mycobacterium strain ING (Mycobacterium tuberculosis); format: functional; summary of the method: as §4
[18] = tested on: Mycobacterium tuberculosis; assay: In vitro activity against Mycobacterium strain LEL (Mycobacterium tuberculosis); format: functional
[19] = tested on: Mycobacterium tuberculosis; assay: In vitro activity against Mycobacterium strain MCQ (Mycobacterium tuberculosis); format: functional; summary of the method: as §4
[20] = tested on: Mycobacterium tuberculosis; assay: In vitro activity against Mycobacterium strain SMA (Mycobacterium tuberculosis); format: functional
[21] = tested on: Mycobacterium tuberculosis; assay: In vitro activity against Mycobacterium strain WOO (Mycobacterium tuberculosis); format: functional; summary of the method: as §4
[22] = tested on: Mycobacterium tuberculosis; assay: In vitro activity against Mycobacterium strain GLA (Mycobacterium tuberculosis)
[23] = tested on: Mycobacterium tuberculosis; assay: In vitro activity against Mycobacterium strain DUB (Mycobacterium tuberculosis); format: functional
[24] = tested on: Mycobacterium kansasii; assay: In vitro activity against Mycobacterium strain SCH (Mycobacterium kansasii); format: functional; summary of the method: as §5
[25] = tested on: Mycobacterium tuberculosis; assay: In vitro activity against Mycobacterium. tuberculosis (strain type-BUR)at pH 6.6; format: functional; summary of the method: as §1

**Q.** What does the source list for `O=C(Oc1c(F)c(F)c(F)c(F)c1F)c1cnccn1`?
**A.** MIC [1]: 100 mg/L (≈ 345 µM); MIC [2]: 25 mg/L (≈ 86.2 µM); MIC [3]: > 200 mg/L; MIC [4]: 12.5 mg/L (≈ 43.1 µM); MIC [5]: 100 mg/L (≈ 345 µM); MIC [6]: 12.5 mg/L (≈ 43.1 µM)

**Q.** What does the source list for `C=CCOC(=O)c1cnccn1`?
**A.** MIC [7]: 6.25 mg/L (≈ 38.1 µM); MIC [8]: 3.12 mg/L (≈ 19 µM); MIC [9]: 6.25 mg/L (≈ 38.1 µM); MIC [10]: 6.25 mg/L (≈ 38.1 µM); MIC [11]: < 3.12 mg/L; MIC [12]: < 3.12 mg/L; MIC [13]: 3.12 mg/L (≈ 19 µM); MIC [1]: 200 mg/L (≈ 1220 µM); MIC [14]: 12.5 mg/L (≈ 76.1 µM); MIC [15]: < 3.12 mg/L; MIC [16]: 6.25 mg/L (≈ 38.1 µM); MIC [4]: < 3.12 mg/L; MIC [5]: 200 mg/L (≈ 1220 µM); MIC [17]: 3.12 mg/L (≈ 19 µM); MIC [18]: 3.12 mg/L (≈ 19 µM); MIC [19]: < 3.12 mg/L; MIC [20]: 3.12 mg/L (≈ 19 µM); MIC [21]: 6.25 mg/L (≈ 38.1 µM); MIC [22]: 6.25 mg/L (≈ 38.1 µM); MIC [6]: 6.25 mg/L (≈ 38.1 µM); MIC [23]: 6.25 mg/L (≈ 38.1 µM); MIC [24]: 6.25 mg/L (≈ 38.1 µM)

**Q.** Which results are given for `O=C(Oc1ccc(-c2ccccc2)cc1)c1cnccn1`?
**A.** MIC [25]: 50 mg/L (≈ 181 µM); MIC [1]: 100 mg/L (≈ 362 µM); MIC [2]: 25 mg/L (≈ 90.5 µM); MIC [3]: 100 mg/L (≈ 362 µM); MIC [4]: 6.25 mg/L (≈ 22.6 µM); MIC [6]: 25 mg/L (≈ 90.5 µM)
